Measured values from different studies.
Lines come from different studies, so protocols differ.
Observed: cell growth or viability

| SMILES | cell line | assay | conditions | quantity | result |
| --- | --- | --- | --- | --- | --- |
| Cc1cc(Nc2ccc(C(=O)N/N=C/c3cc4ccccc4[nH]3)cc2)c2cccc(O)c2n1 | Huh-7 | MTT | 20 µM | inhibition | 60.2% |
| COc1ccc(NC(=O)c2c(Nc3ccccc3)sc(C#N)c2NC(=O)CNc2ccc([N+](=O)[O-])cc2)cc1 | HepG2 | SRB | 0.1 µM, 48 h | viability | 75.2% |
| COc1cc([C@@H]2c3cc4c(cc3[C@@H](O[C@@H]3O[C@@H]5CO[C@@H](C)O[C@H]5[C@H](O)[C@H]3O)[C@H]3COC(=O)[C@H]23)OCO4)cc(OC)c1O | CCD-18Co | MTS | 24 h | IC50 | 48.4 µM |
| Cc1cc(Nc2ccc(C(=O)N/N=C/c3nc4ccccc4[nH]3)cc2)c2cccc(O)c2n1 | Huh-7 | MTT | 20 µM | inhibition | 33% |
| CCCCCCCCCCCCNC(=S)NCCCC[C@H](NS(C)(=O)=O)C(=O)N[C@@H](C)C(=O)N[C@@H](CCCNC(=N)N)C(N)=O | HEK-293T | MTT | 72 h | EC50 | ~100 µM |
| CCOC(=O)c1ccc(NC(=O)C2=C3C(=Nc4ccccc43)NC2=O)cc1 | HepG2 | MTT | 6.25 µM, 24 h | viability | 90.2% |
| CCOC(=O)c1sc(NCc2ncccn2)nc1-c1ccccn1 | Huh-7 | – | – | CC50 | > 40 µM |
| Cc1cc(Nc2ccc(C(=O)N/N=C/c3cccc(Oc4ccccc4)c3)cc2)c2cccc(O)c2n1 | Huh-7 | MTT | 20 µM | inhibition | 61% |
| COc1ccc(NC(=O)c2c(Nc3ccccc3)sc(C(=O)NN=Cc3ccccc3)c2NC(C)=O)cc1 | HepG2 | SRB | 100 µM, 48 h | viability | 60.2% |
| CC(C)C[C@H](NC(=O)[C@H](Cc1ccccc1)NC(=O)c1cnccn1)B(O)O | HEC-1B | ATP luminescence | – | IC50 | 0.0096 µM |
| Cc1cc(Nc2ccc(C(=O)N/N=C/c3cccs3)cc2)c2cccc(O)c2n1 | Huh-7 | MTT | 20 µM | inhibition | 42.1% |
| COc1cc(Nc2nccc(-c3cnn4nc(OC)ccc34)n2)cc(C(F)(F)F)c1 | HEC-1B | ATP luminescence | – | IC50 | > 3 µM |
| CCOC(=O)c1ccc(-n2c(C)cc(C)c(C#N)c2=O)cc1 | HepG2 | MTT | 50 µM, 24 h | viability | 51.2% |
| c1ccc(-c2csc(NCc3ncccn3)n2)nc1 | Huh-7 | – | – | CC50 | > 40 µM |
| CCOC(=O)c1ccc(-n2c(C)cc(/C=C/c3ccc(OC)cc3)c(C#N)c2=O)cc1 | HepG2 | MTT | 50 µM, 24 h | viability | 58.1% |
| COc1ccc(NC(=O)c2c(Nc3ccccc3)sc(C(=O)NN=Cc3cc(OC)c(OC)c(OC)c3)c2NC(C)=O)cc1 | HepG2 | SRB | 10 nM, 48 h | viability | 89.2% |
| CCOC(=O)c1ccc(-n2c(N)c(C#N)c(CC#N)c(C#N)c2=O)cc1 | HepG2 | MTT | 3.125 µM, 24 h | viability | 90.2% |

| SMILES | cell line | assay | conditions | quantity | result |
| --- | --- | --- | --- | --- | --- |
| CCCCCCCCCCCCNC(=S)NCCCC[C@H](NC(=O)OCc1ccccc1)C(=O)N[C@@H](C)C(=O)N[C@@H](CCCNC(=N)N)C(N)=O | HEK-293T | MTT | 72 h | EC50 | 102 to 121 µM |
| C=CC(=O)N1CCC[C@@H](n2nc(-c3ccc(Oc4ccccc4)cc3)c3c(N)ncnc32)C1 | Ramos | – | 48 h | GI50 | > 10 µM |
| COc1cc2c(Nc3ccc(Br)cc3F)ncnc2cc1OCC1CCN(C)CC1 | NCI-H292 | ATP luminescence | 72 h | GI50 | 1.14 µM |
| CCCCCCCCCCCCNC(=S)NCCCC[C@H](NS(C)(=O)=O)C(=O)N[C@H](C)C(=O)N[C@@H](CCCNC(=N)N)C(=O)N1CCOCC1 | HEK-293T | MTT | 72 h | EC50 | > 100 µM |
| CNC(=O)c1cc(Oc2ccc(NC(=O)Nc3ccc(Cl)c(C(F)(F)F)c3)cc2)ccn1 | HepG2 | SRB | 100 µM, 48 h | viability | 40.3% |
| Cc1cc(Nc2ccc(C(=O)N/N=C/c3ccccc3)cc2)c2cccc(O)c2n1 | Huh-7 | MTT | 20 µM | inhibition | 32.3% |
| C=CC(=O)Nc1cc(-n2c(=O)ccc3cnc4ccc(-c5ccc(NS(C)(=O)=O)cc5)cc4c32)ccc1C | Ramos | – | 48 h | GI50 | 1.8 µM |
| Cc1cc(Nc2ccc(C(=O)N/N=C/C3CCCCC3)cc2)c2cccc(O)c2n1 | Huh-7 | MTT | 20 µM | inhibition | 41.1% |
| COc1ccc(NC(=O)c2c(Nc3ccccc3)sc(C#N)c2NC(=O)CNc2ccccc2Cl)cc1 | HepG2 | SRB | 100 µM, 48 h | viability | 90.3% |
| Cc1cc(Nc2ccc(C(=O)N/N=C/c3ccc(C)s3)cc2)c2cccc(O)c2n1 | Huh-7 | MTT | 20 µM | inhibition | 43.3% |
| COc1ccc(NC(=O)c2c(Nc3ccccc3)sc(C(=O)NN=Cc3ccc(Cl)cc3)c2NC(C)=O)cc1 | HepG2 | SRB | 10 µM, 48 h | viability | 71.2% |
| CCOC(=O)c1ccc(N2C(N)=C(C#N)C3(C(=O)Nc4ccccc43)C(C#N)=C2O)cc1 (stereo not drawn) | HepG2 | MTT | 1.56 µM, 24 h | viability | 94.2% |
| COc1ccc(NC(=O)c2c(Nc3ccccc3)sc(C#N)c2NC(=O)CNc2ccc(O)cc2)cc1 | HepG2 | SRB | 100 µM, 48 h | viability | 53.9% |
| CCOC(=O)c1ccc(-n2c(C)cc(/C=C/c3ccc(OCC)cc3)c(C#N)c2=O)cc1 | HepG2 | MTT | 3.125 µM, 24 h | viability | 100% |
| COc1ccc(NC(=O)c2c(Nc3ccccc3)sc(C#N)c2NC(=O)CNc2ccccc2)cc1 | HepG2 | SRB | 1 nM, 48 h | viability | 102% |
| COc1ccc(/C=N/NC(=O)c2ccc(Nc3cc(C)nc4c(O)cccc34)cc2)cc1O | Huh-7 | MTT | 20 µM | inhibition | 30.2% |
